From ChEMBL document CHEMBL3797094, “Turmeric Sesquiterpenoids: Expeditious Resolution, Comparative Bioactivity, and a New Bicyclic Turmeronoid” (J Nat Prod, 2016)
Active and inactive are the calls of the source. The calls are words filed in the database; no cut-off is given here.

Assays:
[1] = target: T1, Nuclear factor erythroid 2-related factor 2 (Homo sapiens) (UniProt Q16236); assay: Activation of Nrf2 (unknown origin) in HaCaT-ARE-Luc cells at 1 to 50 uM after 6 hrs by luciferase reporter gene assay; assay type: cell-based
T1 sequence (whole entry): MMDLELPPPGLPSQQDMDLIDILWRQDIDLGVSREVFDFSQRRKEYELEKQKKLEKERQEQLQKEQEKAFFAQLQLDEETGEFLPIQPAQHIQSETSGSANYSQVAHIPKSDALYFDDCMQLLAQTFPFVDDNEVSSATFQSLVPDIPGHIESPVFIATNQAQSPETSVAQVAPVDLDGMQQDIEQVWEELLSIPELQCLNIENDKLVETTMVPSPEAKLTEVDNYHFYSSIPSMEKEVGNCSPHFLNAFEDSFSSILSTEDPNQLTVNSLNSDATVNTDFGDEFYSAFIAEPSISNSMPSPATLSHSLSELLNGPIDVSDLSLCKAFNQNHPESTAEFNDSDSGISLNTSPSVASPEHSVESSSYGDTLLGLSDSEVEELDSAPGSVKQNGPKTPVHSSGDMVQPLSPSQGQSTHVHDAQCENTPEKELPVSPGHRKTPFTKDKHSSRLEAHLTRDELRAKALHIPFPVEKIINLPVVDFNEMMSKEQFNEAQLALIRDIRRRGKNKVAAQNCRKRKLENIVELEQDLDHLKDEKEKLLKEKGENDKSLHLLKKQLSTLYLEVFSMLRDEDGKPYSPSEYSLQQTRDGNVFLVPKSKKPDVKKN
Outline: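 HaCaT-ARE-Luc cells (15 × 10⁴ cells/mL, DMEM with 10% FBS, 37 °C, 5% CO2) were exposed to the compounds alone at rising concentrations for 6 h. Cells were PBS-washed and lysed in Tris-phosphate pH 7.8 with Triton X-100. Luciferase activity in the cleared lysate is given as fold induction over basal.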

[2] = system: HeLa; assay: Cytotoxicity against human HeLa-STAT3-Luc cells assessed as cell viability at 1 to 50 uM after 12 hrs by YOYO-1 staining based fluorescence assay
[3] = target: Hypoxia-inducible factor 1-alpha (Homo sapiens) (UniProt Q16665); assay: Inhibition of DFX induced HIF-1 alpha (unknown origin) activation in NIH/3T3-EPO-Luc cells at 1 to 50 uM after 6 hrs by luciferase reporter gene assay; assay type: cell-based
Outline: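 NIH-3T3-EPO-Luc cells (15 × 10⁴ cells/mL, DMEM with 10% FBS, 37 °C) were preincubated with the compounds at rising concentrations, then given DFX (150 μM) for 6 h. Luciferase was measured in the cleared Tris-phosphate/Triton lysate and expressed as fold induction over basal.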

[4] = species: Homo sapiens; assay: Inhibition of TNF alpha-induced NF-kappaB (unknown origin) activation in NIH/3T3-KBF-Luc cells assessed as suppression of p65 phosphorylation at 1 to 50 uM preincubated for 15 mins followed by TNF alpha stimulation for 30 mins by western blot analysis; assay type: cell-based
Outline: (§1)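 NIH-3T3-KBF-Luc cells were treated with the compounds for 15 min, then stimulated with TNFα (30 ng/mL) for 30 min. Lysis used Hepes pH 8.0 buffer with 0.5% NP-40 and protease/phosphatase inhibitors (15 min, 4 °C), then 10000g for 10 min. After Bradford assay, 20 μg protein was run on 10% SDS-PAGE and blotted to nitrocellulose. Blocking was 5% milk overnight; phospho-protein detection was by ECL.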

[5] = Inhibition of TNF alpha-induced NF-kappaB (unknown origin) activation in NIH/3T3-KBF-Luc cells after 6 hrs by luciferase reporter gene assay; assay type: cell-based; details: Homo sapiens
Outline: (§2)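 NIH-3T3-KBF-Luc fibroblasts (15 × 10⁴ cells/mL) were kept at 37 °C and 5% CO2 in DMEM with 10% heat-inactivated FBS. Cells were preincubated with the compounds at rising concentrations, then stimulated with TNFα for 6 h. They were PBS-washed and lysed for 15 min at rt in Tris-phosphate pH 7.8 with 1% Triton X-100. Luciferase was read in the supernatant, with TNFα alone set as 100%.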

[6] = species: Homo sapiens; assay: Inhibition of TNF alpha-induced NF-kappaB (unknown origin) activation in NIH/3T3-KBF-Luc cells assessed as suppression of IKappaB alpha phosphorylation at 1 to 50 uM preincubated for 15 mins followed by TNF alpha stimulation for 30 mins by western blot analysis; assay type: cell-based; outline: as §1
[7] = system: HaCaT; assay: Cytotoxicity against human HaCaT-ARE-Luc cells assessed as cell viability at 1 to 50 uM after 12 hrs by YOYO-1 staining based fluorescence assay
[8] = Cytotoxicity against mouse NIH/3T3-KBF-Luc cells assessed as cell viability at 1 to 50 uM after 12 hrs by YOYO-1 staining based fluorescence assay; details: nih3t3, 12 h
[9] = Cytotoxicity against mouse NIH/3T3-EPO-Luc cells assessed as cell viability at 1 to 50 uM after 12 hrs by YOYO-1 staining based fluorescence assay; details: nih3t3, 12 h
[10] = target: Signal transducer and activator of transcription 3 (Homo sapiens) (UniProt P40763); assay: Inhibition of IFN gamma-induced STAT3 (unknown origin) activation in HeLa-STAT3-Luc cells at 1 to 50 uM after 6 hrs by luciferase reporter gene assay; assay type: cell-based
Outline: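 HeLa-STAT3-Luc reporter cells (15 × 10⁴ cells/mL, DMEM with 10% FBS, 37 °C, 5% CO2) were preincubated with the compounds at rising concentrations, then stimulated with IFNγ for 6 h. Lysate luciferase is expressed as percent inhibition, with IFNγ-induced activity set as 100%.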

[11] = species: Homo sapiens; assay: Activation of NF-kappaB (unknown origin) in NIH/3T3-KBF-Luc cells at 1 to 50 uM coincubated with TNF-alpha after 6 hrs by luciferase reporter gene assay; assay type: cell-based; outline: as §2

Sequence of Hypoxia-inducible factor 1-alpha (Homo sapiens) (Q16665 whole entry, looked up): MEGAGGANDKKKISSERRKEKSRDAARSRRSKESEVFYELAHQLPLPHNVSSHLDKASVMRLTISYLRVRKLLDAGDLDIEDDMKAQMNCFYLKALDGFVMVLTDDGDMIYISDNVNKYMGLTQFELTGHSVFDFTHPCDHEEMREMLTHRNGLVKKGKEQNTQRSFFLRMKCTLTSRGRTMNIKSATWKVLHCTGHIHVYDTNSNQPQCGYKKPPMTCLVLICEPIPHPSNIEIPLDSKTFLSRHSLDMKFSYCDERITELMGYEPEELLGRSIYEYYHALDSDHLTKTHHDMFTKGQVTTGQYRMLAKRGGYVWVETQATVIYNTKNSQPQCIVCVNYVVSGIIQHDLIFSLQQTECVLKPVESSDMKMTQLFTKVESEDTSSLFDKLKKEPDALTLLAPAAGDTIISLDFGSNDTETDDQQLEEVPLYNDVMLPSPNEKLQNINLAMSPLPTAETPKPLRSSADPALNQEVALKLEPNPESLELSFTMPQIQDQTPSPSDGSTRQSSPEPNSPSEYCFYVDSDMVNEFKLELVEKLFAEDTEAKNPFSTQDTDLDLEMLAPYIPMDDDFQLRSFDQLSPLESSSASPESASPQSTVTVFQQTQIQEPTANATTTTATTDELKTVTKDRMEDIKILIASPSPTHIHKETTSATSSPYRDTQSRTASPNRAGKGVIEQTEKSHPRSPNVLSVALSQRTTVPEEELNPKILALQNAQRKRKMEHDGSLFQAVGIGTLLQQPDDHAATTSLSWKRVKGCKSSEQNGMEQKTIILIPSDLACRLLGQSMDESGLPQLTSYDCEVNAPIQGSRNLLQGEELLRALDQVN
Sequence of Signal transducer and activator of transcription 3 (Homo sapiens) (P40763 whole entry): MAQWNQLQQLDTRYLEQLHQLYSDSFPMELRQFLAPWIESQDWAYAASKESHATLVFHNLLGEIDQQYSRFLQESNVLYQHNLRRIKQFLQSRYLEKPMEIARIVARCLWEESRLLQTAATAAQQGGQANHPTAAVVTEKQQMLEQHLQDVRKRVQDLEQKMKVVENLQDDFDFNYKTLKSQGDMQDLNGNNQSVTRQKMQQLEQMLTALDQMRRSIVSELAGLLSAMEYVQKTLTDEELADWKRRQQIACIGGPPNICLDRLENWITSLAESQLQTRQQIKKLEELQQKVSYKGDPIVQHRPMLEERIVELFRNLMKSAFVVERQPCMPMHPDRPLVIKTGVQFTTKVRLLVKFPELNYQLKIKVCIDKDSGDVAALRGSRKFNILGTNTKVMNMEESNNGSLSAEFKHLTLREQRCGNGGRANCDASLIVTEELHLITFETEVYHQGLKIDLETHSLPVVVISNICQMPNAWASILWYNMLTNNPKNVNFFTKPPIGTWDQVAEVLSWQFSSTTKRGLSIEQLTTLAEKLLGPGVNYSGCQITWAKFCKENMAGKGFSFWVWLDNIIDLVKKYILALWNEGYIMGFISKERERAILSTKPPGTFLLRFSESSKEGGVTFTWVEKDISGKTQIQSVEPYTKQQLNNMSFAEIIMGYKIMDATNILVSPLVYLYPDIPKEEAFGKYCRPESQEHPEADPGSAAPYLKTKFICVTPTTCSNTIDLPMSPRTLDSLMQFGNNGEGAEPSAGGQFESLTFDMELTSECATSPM

Row | SMILES | Activity [1] | Activity [2] | inhibition [3] | inhibition [4] | IC50 [5] [µM] | inhibition [6] | Activity [7] | Activity [8] | Activity [9] | Activity [10] | Activity [11]
1 | CC(C)=CC(=O)C[C@H](C)c1ccc(C)cc1 | inactive | Non-toxic | inactive | Active | 22.7 | Active | Non-toxic | Non-toxic | Non-toxic | – | –
2 | C=C1C=C[C@H]([C@@H](C)CC(=O)C=C(C)C)CC1 | Active | – | inactive | – | – | – | – | – | – | inactive | Active
